Positions count from the first letter of the chain named. Names may count otherwise. “Also recorded” adds a separate entry of the source. Where no end group is shown, it is not given here. MBP = maltose binding protein (fused N-terminally to the peptide)
B1: MBP-IκBα full length (natural protein, human, UniProt P25963 1-317, looked up)
chain: MFQAAERPQEWAMEGPRDGLKKERLLDDRHDSGLDSMKDEEYEQMVKELQEIRLEPQEVPRGSEPWKQQLTEDGDSFLHLAIIHEEKALTMEVIRQVKGDLAFLNFQNNLQQTPLHLAVITNQPEIAEALLGAGCDPELRDFRGNTPLHLACEQGCLASVGVLTQSCTTPHLHSILKATNYNGHTCLHLASIHGYLGIVELLVSLGADVNAQEPCNGRTALHLAVDLQNPDLVSLLLKCGADVNRVTYQGYSPYQLTWGRPSTRIQQQLGQLTLENLQMLPESEDEESYDTESEFTEFTEDELPYDDCVFGGQRLTL
B2: MBP-IκBα(73-317) (domain or fragment, human, UniProt P25963 73-317, looked up)
chain: DGDSFLHLAIIHEEKALTMEVIRQVKGDLAFLNFQNNLQQTPLHLAVITNQPEIAEALLGAGCDPELRDFRGNTPLHLACEQGCLASVGVLTQSCTTPHLHSILKATNYNGHTCLHLASIHGYLGIVELLVSLGADVNAQEPCNGRTALHLAVDLQNPDLVSLLLKCGADVNRVTYQGYSPYQLTWGRPSTRIQQQLGQLTLENLQMLPESEDEESYDTESEFTEFTEDELPYDDCVFGGQRLTL
B3: IKKβ(1-669) EE, 6xHis tag removed (enzyme, human, UniProt O14920 1-669, looked up)
chain: MSWSPSLTTQTCGAWEMKERLGTGGFGNVIRWHNQETGEQIAIKQCRQELSPRNRERWCLEIQIMRRLTHPNVVAARDVPEGMQNLAPNDLPLLAMEYCQGGDLRKYLNQFENCCGLREGAILTLLSDIASALRYLHENRIIHRDLKPENIVLQQGEQRLIHKIIDLGYAKELDQGELCTEFVGTLQYLAPELLEQQKYTVTVDYWSFGTLAFECITGFRPFLPNWQPVQWHSKVRQKSEVDIVVSEDLNGTVKFSSSLPYPNNLNSVLAERLEKWLQLMLMWHPRQRGTDPTYGPNGCFKALDDILNLKLVHILNMVTGTIHTYPVTEDESLQSLKARIQQDTGIPEEDQELLQEAGLALIPDKPATQCISDGKLNEGHTLDMDLVFLFDNSKITYETQISPRPQPESVSCILQEPKRNLAFFQLRKVWGQVWHSIQTLKEDCNRLQQGQRAAMMNLLRNNSCLSKMKNSMASMSQQLKAKLDFFKTSIQIDLEKYSEQTEFGITSDKLLLAWREMEQAVELCGRENEVKLLVERMMALQTDIVDLQRSPMGRKQGGTLDDLEEQARELYRRLREKPRDQRTEGDSQEMVRLLLQAIQSFEKKVRVIYTQLSKTVVCKQKALELLPKVEEVVSLMNEDEKTVVRLQEKRQKELWNLLKIACSKVRGPV
B4: IkBa C308F (protein, UniProt P25963 1-317, looked up, variant C308F)
NF-kappa-B inhibitor alpha: B1 chain with C308F

How the values were obtained:
[1] = target: T1, IKKα(10-667) EE homodimer (Homo sapiens, UniProt O15111, S176E/S180E); test: ITC of synthetic YDDΦxΦ peptides with IKKα homodimer; format: binding; details: for ITC binding to IKKα, in words: 25 °C, titration of the IKKα homodimer with synthetic peptide
T1 sequence (O15111 10-667 S176E/S180E): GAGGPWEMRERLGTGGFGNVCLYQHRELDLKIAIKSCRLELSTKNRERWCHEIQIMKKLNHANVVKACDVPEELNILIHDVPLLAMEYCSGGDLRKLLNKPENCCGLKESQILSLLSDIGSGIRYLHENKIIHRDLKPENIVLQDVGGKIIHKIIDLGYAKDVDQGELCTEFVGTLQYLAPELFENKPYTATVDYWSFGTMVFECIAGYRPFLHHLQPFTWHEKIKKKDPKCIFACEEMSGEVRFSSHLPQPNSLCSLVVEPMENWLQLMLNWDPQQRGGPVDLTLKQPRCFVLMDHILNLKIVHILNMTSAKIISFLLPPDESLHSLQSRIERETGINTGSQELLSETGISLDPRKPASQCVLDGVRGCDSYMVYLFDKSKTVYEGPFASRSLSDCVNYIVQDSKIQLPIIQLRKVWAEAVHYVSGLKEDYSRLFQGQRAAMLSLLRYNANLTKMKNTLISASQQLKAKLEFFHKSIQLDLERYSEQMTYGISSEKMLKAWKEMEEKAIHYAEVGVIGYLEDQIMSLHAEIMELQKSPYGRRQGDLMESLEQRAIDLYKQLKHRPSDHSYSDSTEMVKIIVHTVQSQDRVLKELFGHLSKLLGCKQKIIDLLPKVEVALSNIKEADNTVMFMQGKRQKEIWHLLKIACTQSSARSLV
Outline: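 IKKα(10-667) EE was expressed in Sf21 insect cells and purified by Ni-NTA affinity. It was then dialyzed overnight at 4 °C against ITC buffer (20 mM HEPES pH 8.0, 150 mM NaCl, 1 mM TCEP), which was used for all titrations unless otherwise stated.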

[2] = test system: IKKα/β heterodimer (6xHis-IKKβ(1-669) EE, Strep-IKKα(10-667) EE); test: MBP-pulldown with purified IKKα/β heterodimer; format: binding; details: MBP-IκBα pep(s) vs MBP negative control, Coomassie
Outline: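 Heterodimer co-expressed in Sf21 insect cells, purified on Strep-Tactin then Ni-NTA, pre-incubated with 1 mM ATP, MgCl2, β-glycerophosphate, NaF and orthovanadate for 1 h on ice, then gel-filtered in Tris pH 8.0 buffer. MBP-fusion baits expressed in E. coli BL21(DE3), captured on amylose resin. Binding in 20 mM Tris pH 8.0, 150 mM NaCl, 2 mM DTT. Bound proteins Coomassie-stained.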

6xHis-IKKβ(1-669) EE [3] = target: T2, 6xHis-IKKβ(1-669) EE (human, UniProt O14920 1-669, S177E | S181E); test: pull-down
T2 sequence (looked up): B3 chain

6xHis-IKKβ(1-669) EE [4] = target: T2, 6xHis-IKKβ(1-669) EE; test: pull-down; remark: listed apart in the source
[5] = target: T3, IKKα(10-667) EE, 6xHis tag removed (UniProt O15111 10-667, S176E | S180E); test: ITC
T3 sequence (looked up): T1 sequence (O15111 10-667 S176E/S180E)

[6] = target: B3; test: ITC
6xHis-IKKβ(1-669) EE [7] = target: T2, 6xHis-IKKβ(1-669) EE; test: cross-linking
crystal structure = target: the molecule itself; test: crystal structure
[8] = test system: MEF cells KO for IκBα, IκBβ, IκBε; test: In cellulo degradation of retro-transduced IκBα proteins after TNFα; format: cell-based, mouse; details: retro-transduced IκBα constructs, TNFα 20 ng/ml, compared with wt IκBα
Outline: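 Retroviruses came from Phoenix-eco cells (5 × 10^6) transfected with 6 μg pBABE-IκBα plasmid; empty vector was the control. Medium was changed at 6 h and the virus-containing medium collected at 48 h, filtered, and used to infect the MEFs.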

How did the Kd [1] turn out when “EFTEDELPYDDLVFGGQRLTL-NH2 [IκBα pep C308L]” was run?
The Kd was 0.42 µM.

EFTEDELPpYDDLVFGGQRLTL [pY-IκBα pep] was tested. Which “ITC binding to IKKα, in words” value [1] did it give?
Its value is “too weak to allow for accurate thermodynamic analysis; also recorded: absence of interaction”.

How did the “binding of the IKKα/β heterodimer in MBP-pulldown, in words” value [2] turn out when “IκBα pep(s): 17 amino acid peptide, residues 301-317 of IκBα, fused to MBP ({MBP}-DELPYDDCVFGGQRLTL)” was run?
Its value is “specifically binds”.

How did the “ITC binding to IKKα, in words” value [1] turn out when LSSANSLYDDIECFLMELEQPA [IRF7 pep] was run?
Its value is “too weak to allow for accurate thermodynamic analysis; also recorded: binds with weak affinity to IKKα”.

Does B1 bind (6xHis-IKKβ(1-669) EE [3])?
Result: binds

Does DELPYDDFVFGGQRLTL (peptide, UniProt P25963 301-317, looked up) [MBP-IκBα pep(s) C308F] bind (6xHis-IKKβ(1-669) EE [4])?
Result: binds

Does DELPYDDLVFGGQRLTL (peptide, UniProt P25963 301-317, looked up) [MBP-IκBα pep(s) C308L] bind (6xHis-IKKβ(1-669) EE [4])?
Result: binds

Does B2 bind (6xHis-IKKβ(1-669) EE [4])?
Result: binds

How did the Kd [5] turn out when EFTEDELPYDDCVFGGQRLTL [IκBα pep (synthetic, residues 297-317 of IκBα)] was run?
The Kd was 7.7 µM.

What about the dH [5] of the same molecule?
The dH was -14.2 kcal/mol.

And the “stoichiometry N” value [5]?
The value was 0.63.

And the Kd [6]?
Its Kd is 40 µM.

What about the dH [6] of the same molecule?
Its dH is -16.3 kcal/mol.

What about the “stoichiometry N” value [6] of the same molecule?
Its value is 0.63.

For EFTEDELPYDDLVFGGQRLTL-NH2 [C308L IκBα pep (synthetic)], which Kd [6] is on record?
Its Kd is 2.4 µM.

And the dH [6]?
Its dH is -11.5 kcal/mol.

What about the “stoichiometry N” value [6] of the same molecule?
Its value is 0.66.

With GLDGIIEYDDFKLNSSIVEPKE [p100 pep (synthetic, residues 8-29 of p100)] as the molecule, how does the Kd [5] read?
The Kd was about 12 µM.

And the dH [5]?
The dH was about -13.4 kcal/mol.

What about the “stoichiometry N” value [5] of the same molecule?
Its value is 0.6.

Does EFTEDELPYDDLVFGGQKLTL-NH2 [C308L/R314K IκBα pep (synthetic)] bind (6xHis-IKKβ(1-669) EE [7])?
Result: binds

Does B3 bind (crystal structure)?
Result: binds

Which “IκBα degradation after TNFα stimulation, in words” value [8] does the source give for B4 here?
The value was “slightly faster compared to that of the wt IκBα protein”.

From publication PMC11371828 (Nature Communications, 2024)
